Measurements from ChEMBL document CHEMBL3351891, “Synthesis and structure-activity relationships of lapacho analogues. 2. Modification of the basic naphtho[2,3-b]furan-4,9-dione, redox activation, and suppression of human keratinocyte hyperproliferation by 8-hydroxynaphtho[2,3-b]thiophene-4,9-diones” (J Med Chem, 2014).

Tests used:
[1] = system: HaCaT; assay: Antihyperproliferative activity against human HaCaT cells assessed as inhibition of cell growth after 48 hrs by phase contrast microscopy; assay type: functional, cell-based
In short: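 Immortalized human HaCaT keratinocytes incubated with compound for 48 h; growth determined by counting dispersed cells under phase contrast microscopy. Inhibition = (1 − test/control) × 100, test N = 3 vs control N = 6−8, Student's t test; IC50 by nonlinear regression.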

[2] = system: HaCaT; assay: Antihyperproliferative activity against human HaCaT cells assessed as LDH release at 2 umol/L after 4 hrs; assay type: functional
In short: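 HaCaT keratinocytes exposed to test compound (2 μM) for 4 h at 37 °C; extracellular LDH in supernatant measured by UV method with pyruvate and NADH, reported as mU/mL. Vehicle control 0.2% DMSO in medium; Brij 35 with ultrasound as positive control; N = 3.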

[3] = system: HaCaT; assay: Induction of superoxide generation in human HaCaT cells assessed as apoptotic cells at 5 umol/L for 18 hrs chronic treatment (reference value: 3 +/- 1%); assay type: functional
[4] = Induction of superoxide generation measured per 2 mU of enzyme in presence of cytochrome P450 oxidoreductase; assay type: physicochemical
In short: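 Human recombinant NADPH–cytochrome P450 oxidoreductase with compound ([…]); spectrophotometric SOD-inhibitable reduction of succinoylated cytochrome c, with catalase and DTPA present. Rate given as μmol/L/min per 2 mU enzyme; mean ± SD, N ≥ 3.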

[5] = system: HaCaT; assay: Induction of superoxide generation in human HaCaT cells assessed as mean fluorescence intensity at 50 umol/L for 30 mins acute treatment (reference value: 7.1 +/- 5.2 no unit); assay type: functional
[6] = Induction of superoxide generation measured per U of enzyme in presence of NQO-1; assay type: physicochemical
In short: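 Human recombinant NQO-1 with NADPH and compound ([…]); superoxide followed spectrophotometrically as SOD-inhibitable cytochrome c reduction, with catalase and DTPA added. Rate as μmol/L/min per U enzyme; mean ± SD, N ≥ 3.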

[7] = system: HaCaT; assay: Induction of superoxide generation in human HaCaT cells assessed as apoptotic cells at 5 umol/L for 18 hrs chronic treatment in presence of dicoumarol NQO-1 inhibitor (reference value: 4.3 +/- 2.6%); assay type: functional
[8] = system: HaCaT; assay: Induction of superoxide generation in human HaCaT cells assessed as mean fluorescence intensity at 5 umol/L for 18 hrs chronic treatment (reference value: 367.5 +/- 80.1 no unit); assay type: functional
[9] = system: HaCaT; assay: Induction of superoxide generation in human HaCaT cells assessed as mean fluorescence intensity at 5 umol/L for 18 hrs chronic treatment in presence of dicoumarol NQO-1 inhibitor (reference value: 407.6 +/- 68.7 no unit); assay type: functional

| Structure (SMILES) | IC50 [1] [µM] | further results |
| --- | --- | --- |
| O=C1c2sccc2Cc2cccc(O)c21 | 2.5 | – |
| O=C(c1ccccc1)c1cc2c(s1)C(=O)c1c(O)cccc1C2=O | 0.8 | Activity [2]: 419 mU/ml |
| CCc1ccc2c(c1O)C(=O)c1sccc1C2=O | 11.4 | – |
| O=C1c2ccsc2C(=O)c2c1ccc(CO)c2O | 1.2 | Activity [2]: 214 mU/ml |
| COc1ccc(C(=O)c2cc3c(s2)C(=O)c2c(O)cccc2C3=O)c(O)c1 | 7.07 | – |
| CCOC(=O)c1cc2c(s1)C(=O)c1c(O)cccc1C2=O | 0.76 | Activity [2]: 233 mU/ml |
| Nc1cccc2c1C(=O)c1sccc1C2=O | > 30 | – |
| COc1c2ccsc2c(OC)c2c(OC)cccc12 | > 30 | – |
| CC1=CC(=O)c2ccccc2C1=O [MENADIONE] | – | Activity [3]: 4.8%; Activity [4]: 2.1 µmol/L/min; Flu intensity [5]: 44; Activity [6]: 1 µmol/L/min; Activity [7]: 3.1%; Flu intensity [8]: 431.9; Flu intensity [9]: 457.2 |
| CC(=O)c1cc2c(s1)C(=O)c1ccccc1C2=O | 0.44 | – |
| CC(=O)c1nc2c([nH]1)C(=O)c1ccccc1C2=O | > 30 | – |
| CC(=O)c1cc2c(s1)C(=O)c1c(ccc(CO)c1O)C2=O | 0.7 | Activity [2]: 284 mU/ml |
| COC(=O)c1ccccc1Cc1ccc2c(c1O)C(=O)c1sccc1C2=O | 19.1 | – |
| O=C(Cc1ccccc1)c1cc2c(s1)C(=O)c1c(O)cccc1C2=O | 4.42 | – |
| COc1cccc2c1C(=O)c1sc(C(=O)c3cccnc3)cc1C2=O | 5.7 | – |
| Cc1ccc(Cc2ccc3c(c2O)C(=O)c2sccc2C3=O)cc1 | 13.8 | – |
| O=C1c2ccccc2C(=O)c2ocnc21 | 0.9 | – |
| O=C(c1ccc(Cl)cc1)c1cc2c(s1)C(=O)c1c(O)cccc1C2=O | 5.64 | – |
| O=C1c2ccsc2C(=O)c2c1ccc(Cc1ccco1)c2O | 8.5 | Activity [2]: 127 mU/ml |
| CCCOC(=O)Cc1ccc2c(c1O)C(=O)c1sccc1C2=O | 4.5 | – |
| CC(=O)c1cc2c(s1)C(=O)c1c(O)cccc1C2=O | 0.4 | Activity [3]: 23%; Activity [4]: 1.1 µmol/L/min; Flu intensity [5]: 23.7; Activity [6]: 0.6 µmol/L/min; Activity [7]: 7.3%; Flu intensity [8]: 921.4; Flu intensity [9]: 813 |
| Cn1cnc2c1C(=O)c1ccccc1C2=O | > 30 | – |
| CCC(=O)c1cc2c(OC)c3cccc(OC)c3c(OC)c2s1 | > 30 | – |
| CCOC(=O)Cc1ccc2c(c1O)C(=O)c1sccc1C2=O | 2.1 | – |
| O=C1c2ccsc2C(=O)c2c(O)cccc21 | 2.75 | Activity [3]: 4.9%; Activity [4]: 1.8 µmol/L/min; Flu intensity [5]: 23.8; Activity [6]: 0.3 µmol/L/min; Activity [7]: 6.1%; Flu intensity [8]: 610.6; Flu intensity [9]: 717.7 |

| Structure (SMILES) | IC50 [1] [µM] | further results |
| --- | --- | --- |
| CCc1noc(-c2cc3c(s2)C(=O)c2c(OC)cccc2C3=O)n1 | 3.52 | – |
| COc1cccc2c1C(=O)c1sccc1C2=O | 13.5 | – |
| O=Cc1cc2c(s1)C(=O)c1c(O)cccc1C2=O | 1 | – |
| COC(=O)Cc1ccc2c(c1O)C(=O)c1sccc1C2=O | 2.8 | – |
| CCOC(=O)c1cc2c(OC)c3cccc(OC)c3c(OC)c2s1 | > 30 | – |
| O=C(O)c1cc2c(s1)C(=O)c1c(O)cccc1C2=O | > 30 | – |
| COc1ccc(Cc2ccc3c(c2O)C(=O)c2sccc2C3=O)cc1 | 23.2 | – |
| O=C(CCc1ccccc1)c1cc2c(s1)C(=O)c1c(O)cccc1C2=O | > 30 | – |
| O=C(O)c1ccc(Cc2ccc3c(c2O)C(=O)c2sccc2C3=O)cc1 | > 30 | – |
| CC(=O)c1nc2c(n1C)C(=O)c1ccccc1C2=O | > 30 | – |
| O=C(Cc1ccc2c(c1O)C(=O)c1sccc1C2=O)OCc1ccccc1 | > 30 | – |
| CCC(=O)c1cc2c(s1)C(=O)c1c(O)cccc1C2=O | 0.38 | Activity [2]: 244 mU/ml |
| COc1c2cc(C(=O)c3cccnc3)sc2c(OC)c2c(OC)cccc12 | > 30 | – |
| O=C1c2ccccc2C(=O)c2[nH]cnc21 | > 30 | – |
| O=C1c2ccsc2C(=O)c2c(Cl)cccc21 | 3.77 | – |
| CCN(CC)C(=O)c1cc2c(s1)C(=O)c1c(O)cccc1C2=O | 0.36 | Activity [2]: 330 mU/ml |
| CCc1noc(-c2cc3c(s2)C(=O)c2c(O)cccc2C3=O)n1 | 0.19 | Activity [3]: 77.6%; Activity [4]: 1 µmol/L/min; Flu intensity [5]: 20.9; Activity [6]: 0.7 µmol/L/min; Activity [7]: 20.3%; Flu intensity [8]: 802.2; Activity [2]: 150 mU/ml; Flu intensity [9]: 747 |
| O=C1c2c(O)cccc2Cc2cccc(O)c21 [ANTHRALIN] | – | Activity [2]: 239 mU/ml |
| O=C(OCCc1ccccc1)c1cc2c(s1)C(=O)c1c(O)cccc1C2=O | > 30 | – |
| O=C(c1cccs1)c1cc2c(s1)C(=O)c1c(O)cccc1C2=O | 0.29 | Activity [2]: 158 mU/ml |
| O=C1c2ccccc2C(=O)c2[nH]ccc21 | > 30 | – |
| O=C1c2ccsc2C(=O)c2c1ccc(Cc1ccccc1)c2O | 10.1 | Activity [2]: 107 mU/ml |
| O=C(O)Cc1ccc2c(c1O)C(=O)c1sccc1C2=O | 21.5 | – |
| O=C1c2ccsc2C(=O)c2c1ccc(Cc1ccc(C(F)(F)F)cc1)c2O | 16.7 | – |
| N#Cc1ccc(Cc2ccc3c(c2O)C(=O)c2sccc2C3=O)cc1 | 14.2 | – |

| Structure (SMILES) | IC50 [1] [µM] | further results |
| --- | --- | --- |
| COc1ccc(COC(=O)c2cc3c(s2)C(=O)c2c(O)cccc2C3=O)cc1 | 11.9 | – |
| COC(=O)c1ccc(Cc2ccc3c(c2O)C(=O)c2sccc2C3=O)cc1 | > 30 | – |
| CCC(=O)c1cc2c(s1)C(=O)c1c(OC)cccc1C2=O | 3.5 | – |
| COc1ccc(C(=O)c2cc3c(s2)C(=O)c2c(O)cccc2C3=O)cc1 | 4.72 | – |
| CC(=O)c1cc2c(s1)C(=O)c1c(O)ccc(O)c1C2=O | 0.5 | – |
| O=C(O)c1ccccc1Cc1ccc2c(c1O)C(=O)c1sccc1C2=O | 25.7 | – |
| CC(C)OC(=O)c1cc2c(s1)C(=O)c1c(O)cccc1C2=O | 0.92 | – |
| COc1ccc(Cc2ccc3c(c2O)C(=O)c2sccc2C3=O)cc1OC | > 30 | – |
| O=C(c1cccnc1)c1cc2c(s1)C(=O)c1c(O)cccc1C2=O | 0.3 | Activity [2]: 154 mU/ml |
| CC(=O)Nc1cccc2c1C(=O)c1sccc1C2=O | 2.76 | – |
| O=C(COc1ccccc1)c1cc2c(s1)C(=O)c1c(O)cccc1C2=O | 11.2 | – |
| CCCCc1ccc2c(c1O)C(=O)c1sccc1C2=O | > 30 | – |
| O=C1c2ccccc2C(=O)c2sccc21 [THIOPHENONAPHTHOQUINONE] | 4.8 | – |
| CCc1noc(-c2cc3c(OC)c4cccc(OC)c4c(OC)c3s2)n1 | > 30 | – |
| Cc1ccc2c(c1O)C(=O)c1sccc1C2=O | 5.3 | – |
| CC(=O)c1cc2c(s1)C(=O)c1c(Cl)cccc1C2=O | 1.28 | – |
| O=C1c2ccccc2C(=O)c2scnc21 | 1.2 | – |
| COc1cccc2c1C(=O)c1sc(C(C)=O)cc1C2=O | 3.5 | – |
| CC1(C)CCC2=C(O1)c1ccccc1C(=O)C2=O [LAPACHONE] | – | Activity [2]: 268 mU/ml |
| CC(C)C(=O)c1cc2c(s1)C(=O)c1c(O)cccc1C2=O | 0.45 | – |
| O=C1c2cc(-c3nc(CCc4ccccc4)no3)sc2C(=O)c2c(O)cccc21 | 0.48 | – |
| O=C1c2ccccc2C(=O)c2[se]ccc21 | 6.12 | – |
| CCOC(=O)c1cc2c(s1)C(=O)c1c(OC)cccc1C2=O | 2.87 | – |
| O=C1c2ccsc2C(=O)c2c(O)ccc(O)c21 | 2.7 | – |
